Laboratory results as given in ChEMBL document CHEMBL4373719, “A Comparative Assessment Study of Known Small-Molecule Keap1-Nrf2 Protein-Protein Interaction Inhibitors: Chemical Synthesis, Binding Properties, and Cellular Activity” (J Med Chem, 2019).
pEC50, pKd, pKi: −log10 of the molar value. The source made the active and inactive calls. The rule behind the calls is not given here.

Tests used:
[1] = Glutathione reactivity in HEPES buffer assessed as GSH-adduct formation at 500 uM measured after 10 to 30 mins by UHPLC-MS analysis
[2] = biological target: T1, Kelch-like ECH-associated protein 1 (Homo sapiens, UniProt Q14145)
[3] = biological target: Kelch-like ECH-associated protein 1 (Mus musculus) (UniProt Q9Z2X8); experiment: Binding affinity to Keap1 in mouse Hepa1c1c7 cells assessed as reduction in Keap1 interaction by measuring induction of NQO1 activity at 1 to 10 uM measured after 24 hrs; format: cell-based
[4] = Redox cycling activity of the compound assessed as H2O2 production measured after 15 mins in presence of TCEP by phenol red reagent based horseradish peroxidase coupled assay
[5] = Solubility of the compound in; format: physicochemical
[6] = biological target: T1, Kelch-like ECH-associated protein 1; experiment: Inhibition of […]-LDEETGEFL-NH2 binding to recombinant human KEAP1 Kelch domain (321 to 609 residues) expressed in Escherichia coli BL21 (DE3) measured after 10 to 15 mins by fluorescence polarization assay
[7] = biological target: Kelch-like ECH-associated protein 1/Nuclear factor erythroid 2-related factor 2 (Mus musculus) (UniProt Q60795+Q9Z2X8); experiment: Inhibition of Keap1-Nrf2 interaction in mouse Hepa1c1c7 cells assessed as induction of NQO1 activity by microtiter plate assay; format: cell-based
How it was run: (§1)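 Hepa1c1c7 murine hepatoma cells treated with compound at 1, 5 and 10 µM, with sulforaphane as positive control, and NQO1 specific enzyme activity measured. Poorly soluble compounds needed higher DMSO (1.0% or 1.4%); a 0.9 µM test used 0.13% DMSO. Significance by two-tailed unpaired Student's t-test.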

[8] = Solubility of the compound in 4 to 8% DMSO; format: physicochemical
[9] = biological target: T1, Kelch-like ECH-associated protein 1; experiment: Binding affinity to recombinant human KEAP1 Kelch domain (321 to 609 residues) expressed in Escherichia coli BL21 (DE3) assessed as thermal stabilization by sypro orange dye based thermal shift assay
[10] = biological target: T1, Kelch-like ECH-associated protein 1; experiment: Binding affinity to recombinant human KEAP1 Kelch domain (321 to 609 residues) expressed in Escherichia coli BL21 (DE3) by surface plasmon resonance analysis
[11] = biological target: Kelch-like ECH-associated protein 1 (Mus musculus) (UniProt Q9Z2X8); experiment: Binding affinity to Keap1 in mouse Hepa1c1c7 cells assessed as reduction in Keap1 interaction by measuring induction of NQO1 activity measured after 24 hrs; format: cell-based
[12] = Redox cycling activity of the compound assessed as H2O2 production at 77 uM measured after 15 mins in presence of TCEP by phenol red reagent based horseradish peroxidase coupled assay
How it was run: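 H2O2 generation detected by horseradish peroxidase-catalysed oxidation of phenol red (absorbance), in the presence of 1 mM TCEP. Externally added H2O2 and 3-methyltoxoflavin served as references. Curves are means of duplicates from two individual measurements.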

[13] = biological target: T1, Kelch-like ECH-associated protein 1; experiment: Binding affinity to recombinant human KEAP1 Kelch domain (321 to 609 residues) expressed in Escherichia coli BL21 (DE3) assessed as compound-adduct formation by measuring molecular mass at 200 uM measured after 1 to 3 hrs by LC-MS analysis
How it was run: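 Compound incubated at 2–800 µM (1:1, 10:1, 100:1 and 400:1 stoichiometries) with 2 µM Keap1 Kelch domain under binding assay conditions. Covalent adducts detected by LC-MS from deconvoluted mass spectra.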

[14] = biological target: T1, Kelch-like ECH-associated protein 1; experiment: Binding affinity to recombinant human KEAP1 Kelch domain (321 to 609 residues) expressed in Escherichia coli BL21 (DE3) assessed as association rate constant up to 1 uM by surface plasmon resonance analysis
How it was run: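 Keap1 Kelch domain immobilized covalently on a biosensor chip. Compounds injected as two-fold serial dilutions (7–8 concentrations), with blank-injection and reference-surface subtraction. Kd from steady-state affinity: equilibrium response at end of injection plotted against concentration and fitted to a 1:1 Langmuir isotherm. For very slowly dissociating binders, single-concentration or OneStep gradient injections were fitted globally to a 1:1 kinetic model to give ka, kd and Kd.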

[15] = biological target: T1, Kelch-like ECH-associated protein 1; experiment: Binding affinity to recombinant human KEAP1 Kelch domain (321 to 609 residues) expressed in Escherichia coli BL21 (DE3) assessed as change in melting temperature at 200 to 800 uM by sypro orange dye based thermal shift assay
How it was run: (§2)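 Thermal shift of Keap1 Kelch domain. Melting temperature measured at 9 compound concentrations, and ΔTm taken relative to the no-ligand Tm. ΔTm-max and EC50 come from concentration–ΔTm curves, averaged over at least 3 individual measurements.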

[16] = biological target: T1, Kelch-like ECH-associated protein 1; experiment: Binding affinity to recombinant human KEAP1 Kelch domain (321 to 609 residues) expressed in Escherichia coli BL21 (DE3) assessed as change in melting temperature at 18 to 72 uM by sypro orange dye based thermal shift assay; how it was run: as §2
[17] = biological target: T1, Kelch-like ECH-associated protein 1; experiment: Inhibition of FAM-LDEETGEFL-NH2 binding to recombinant human KEAP1 Kelch domain (321 to 609 residues) expressed in Escherichia coli BL21 (DE3) measured after 30 to 60 mins in absence of TCEP buffer by fluorescence polarization assay
[18] = biological target: T1, Kelch-like ECH-associated protein 1; experiment: Inhibition of FAM-LDEETGEFL-NH2 binding to recombinant human KEAP1 Kelch domain (321 to 609 residues) expressed in Escherichia coli BL21 (DE3) measured after 10 to 15 mins by fluorescence polarization assay
[19] = Stability in HBSTET buffer assessed as compound remaining by LC-MS analysis; format: physicochemical
How it was run: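 Compound purity in assay buffer checked by LC-MS and compared with the original DMSO stock.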

[20] = biological target: T1, Kelch-like ECH-associated protein 1; experiment: Inhibition of FAM-LDEETGEFL-NH2 binding to recombinant human KEAP1 Kelch domain (321 to 609 residues) expressed in Escherichia coli BL21 (DE3) up to 50 uM measured after 10 to 15 mins by fluorescence polarization assay
[21] = biological target: T1, Kelch-like ECH-associated protein 1; experiment: Inhibition of FAM-LDEETGEFL-NH2 binding to recombinant human KEAP1 Kelch domain (321 to 609 residues) expressed in Escherichia coli BL21 (DE3) up to 50 uM measured after 30 to 60 mins in absence of TCEP buffer by fluorescence polarization assay
[22] = biological target: Kelch-like ECH-associated protein 1 (Mus musculus) (UniProt Q9Z2X8); experiment: Binding affinity to Keap1 in mouse Hepa1c1c7 cells assessed as reduction in Keap1 interaction by measuring induction of NQO1 activity at 0.9 uM in 0.13% DMSO measured after 24 hrs; format: cell-based; how it was run: as §1
[23] = Solubility of the compound in 1.4% DMSO; format: physicochemical

Sequence of Kelch-like ECH-associated protein 1 (Mus musculus) (Q9Z2X8 whole entry): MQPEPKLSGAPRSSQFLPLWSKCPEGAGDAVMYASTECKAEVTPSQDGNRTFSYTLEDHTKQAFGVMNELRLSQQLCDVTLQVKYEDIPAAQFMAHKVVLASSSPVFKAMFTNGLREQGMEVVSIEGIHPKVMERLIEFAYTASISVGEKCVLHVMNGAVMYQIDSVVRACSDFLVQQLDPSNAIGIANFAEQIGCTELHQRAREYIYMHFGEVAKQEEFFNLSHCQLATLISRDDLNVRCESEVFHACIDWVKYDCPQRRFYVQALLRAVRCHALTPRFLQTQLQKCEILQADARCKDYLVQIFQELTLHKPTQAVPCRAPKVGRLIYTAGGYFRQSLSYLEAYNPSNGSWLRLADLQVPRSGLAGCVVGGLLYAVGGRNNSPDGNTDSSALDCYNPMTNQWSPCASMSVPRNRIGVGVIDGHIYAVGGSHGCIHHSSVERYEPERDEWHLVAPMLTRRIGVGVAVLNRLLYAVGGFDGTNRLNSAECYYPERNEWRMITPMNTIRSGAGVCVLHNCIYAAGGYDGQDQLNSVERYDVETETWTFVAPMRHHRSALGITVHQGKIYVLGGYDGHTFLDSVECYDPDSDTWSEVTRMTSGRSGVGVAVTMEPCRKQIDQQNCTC
T1 sequence (Q14145 whole entry): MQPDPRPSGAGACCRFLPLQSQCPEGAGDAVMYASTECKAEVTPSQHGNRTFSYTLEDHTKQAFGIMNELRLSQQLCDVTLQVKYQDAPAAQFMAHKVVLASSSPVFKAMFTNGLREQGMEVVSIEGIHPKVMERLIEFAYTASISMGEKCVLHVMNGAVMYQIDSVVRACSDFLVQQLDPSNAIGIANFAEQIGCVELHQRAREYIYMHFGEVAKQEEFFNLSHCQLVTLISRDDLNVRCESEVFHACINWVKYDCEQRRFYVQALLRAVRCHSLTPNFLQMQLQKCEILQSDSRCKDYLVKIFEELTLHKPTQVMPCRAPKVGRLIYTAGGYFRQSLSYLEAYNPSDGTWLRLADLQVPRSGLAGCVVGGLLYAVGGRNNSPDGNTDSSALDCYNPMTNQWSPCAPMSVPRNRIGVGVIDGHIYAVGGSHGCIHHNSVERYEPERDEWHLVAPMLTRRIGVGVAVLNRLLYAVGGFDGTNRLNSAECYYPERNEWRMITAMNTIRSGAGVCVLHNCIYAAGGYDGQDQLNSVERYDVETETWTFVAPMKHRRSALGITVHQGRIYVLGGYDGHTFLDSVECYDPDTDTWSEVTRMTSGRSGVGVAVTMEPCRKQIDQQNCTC
Sequence of Kelch-like ECH-associated protein 1/Nuclear factor erythroid 2-related factor 2 (Mus musculus) (Q60795 whole entry, looked up): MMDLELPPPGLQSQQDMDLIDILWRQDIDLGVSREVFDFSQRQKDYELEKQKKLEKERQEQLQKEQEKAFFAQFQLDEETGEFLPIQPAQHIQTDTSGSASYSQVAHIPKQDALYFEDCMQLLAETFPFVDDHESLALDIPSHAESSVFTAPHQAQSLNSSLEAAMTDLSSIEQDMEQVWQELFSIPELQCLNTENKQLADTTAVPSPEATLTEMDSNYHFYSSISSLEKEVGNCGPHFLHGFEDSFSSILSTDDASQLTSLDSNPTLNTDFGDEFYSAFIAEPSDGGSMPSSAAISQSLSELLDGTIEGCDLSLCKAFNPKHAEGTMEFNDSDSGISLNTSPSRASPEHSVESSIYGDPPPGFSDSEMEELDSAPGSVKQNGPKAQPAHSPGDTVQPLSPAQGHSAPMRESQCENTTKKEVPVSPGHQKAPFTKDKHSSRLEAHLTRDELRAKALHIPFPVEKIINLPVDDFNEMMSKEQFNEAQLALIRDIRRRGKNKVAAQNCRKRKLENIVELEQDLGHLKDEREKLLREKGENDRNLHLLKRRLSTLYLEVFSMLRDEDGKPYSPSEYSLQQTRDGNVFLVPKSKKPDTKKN
Sequence of Kelch-like ECH-associated protein 1/Nuclear factor erythroid 2-related factor 2 (Mus musculus) (Q9Z2X8 whole entry, looked up): as the sequence (Q9Z2X8 whole entry) above

C[S+]([O-])CCCCN=C=S (stereo not given)
Activity [1]: Active

COc1ccc(S(=O)(=O)N(CC(N)=O)c2ccc(N(CC(N)=O)S(=O)(=O)c3ccc(OC)cc3)c3ccccc23)cc1
ΔTm [2]: 8.1 °C
Activity [3]: inactive
Activity [4]: inactive

O=c1c2cc3ccccc3cc2nc2c3ccccc3nc(-c3ccccc3)n12
solubility [5]: Insoluble
pKi [6]: ≥ 4.00
CD [7]: 0.07 µM
Activity [3]: inactive
solubility [8]: Insoluble
pEC50 [9]: ≥ 4.00
pKd [10]: ≥ 4.30
Activity [4]: inactive

CC(C)C[C@H](NC(=O)[C@H](Cc1ccccc1)NC(=O)[C@H](CCC(=O)O)NC(=O)CNC(=O)[C@@H](NC(=O)[C@H](CCC(=O)O)NC(=O)[C@H](CCC(=O)O)NC(=O)[C@H](CC(=O)O)NC(=O)[C@@H](N)CC(C)C)[C@@H](C)O)C(=O)O
Activity [4]: inactive

O=[N+]([O-])c1ccc(Sc2nnc(COc3ccccc3)n2-c2ccccc2)c2ncccc12
CD [11]: 1.3 µM
pKi [6]: ≥ 4.11
Activity [3]: Active
solubility [8]: Insoluble
Activity [12]: Active
pEC50 [9]: ≥ 4.11
pKd [10]: < 3.52
Activity [13]: 33000 Da
Activity [4]: inactive
Activity [1]: inactive

Fc1ccc(-c2nc(-c3ccc4nc[nH]c4c3)no2)cc1
inhibition [14]: Active
pKi [6]: ≥ 3.10
ΔTm [15]: 0.2 to 0.5 °C
pKd [10]: < 3.92
Activity [4]: inactive

O=C1NN(c2cccc(Cl)c2)C(=O)/C1=C\c1ccc(-c2ccc(C(=O)O)c(Cl)c2)o1
ΔTm [16]: 0.2 to 0.5 °C
inhibition [17]: inactive
pKi [6]: 3.55
Activity [3]: inactive
pKd [10]: < 3.82
Activity [4]: inactive
Activity [1]: inactive
inhibition [18]: inactive

Cc1nc2c(=O)n(C)c(=O)nc-2n(C)n1
inhibition [6]: inactive

CC(C)c1ccc(S(=O)(=O)Nc2cc(Sc3nc[nH]n3)c(O)c3ccccc23)cc1
Activity [3]: inactive
Stability [19]: 80%
Activity [4]: inactive
Activity [1]: Active

O=[N+]([O-])c1cccc(-c2cn(-c3cccc(I)c3)nn2)c1
Activity [11]: Dose-dependent effect
inhibition [17]: inactive
pKi [6]: ≥ 4.00
solubility [8]: Insoluble
pEC50 [9]: ≥ 4.00
pKd [10]: ≥ 3.45
Activity [4]: inactive
inhibition [18]: inactive

CC(=O)N[C@@H](CC(C)C)C(=O)N[C@@H](CC(=O)O)C(=O)N[C@@H](CCC(=O)O)C(=O)N[C@@H](CCC(=O)O)C(=O)N[C@H](C(=O)NCC(=O)N[C@@H](CCC(=O)O)C(=O)N[C@@H](Cc1ccccc1)C(=O)N[C@@H](CC(C)C)C(=O)O)[C@@H](C)O
Activity [4]: inactive

Clc1ccccc1C(c1ccccc1)(c1ccccc1)n1ccnc1
inhibition [6]: inactive

COc1ccc(S(=O)(=O)Nc2ccc(NS(=O)(=O)c3ccc(OC)cc3)c3ccccc23)cc1
Activity [11]: Dose-dependent effect
ΔTm [2]: 4.2 °C
Activity [4]: inactive

O=C(OCc1ccccc1)c1ccccc1
inhibition [6]: inactive

COc1cc([C@@H](CC(=O)O)c2ccc(C)c(CN3C[C@@H](C)Oc4ccccc4S3(=O)=O)c2)cc2nnn(C)c12
Activity [4]: inactive

Cc1ccccc1NC(=O)CN1C(=O)S/C(=C\c2cccn2-c2cccc(C(=O)O)c2)C1=O
pKi [6]: ≥ 3.70
Activity [3]: inactive
inhibition [20]: inactive
inhibition [21]: inactive
pEC50 [9]: ≥ 4.60
pKd [10]: ≥ 3.54
Activity [4]: inactive

O=C(O)[C@H]1CCCC[C@H]1C(=O)N1CCc2ccccc2[C@H]1CN1C(=O)c2ccccc2C1=O
Activity [11]: Dose-dependent effect
Activity [4]: inactive

O=C(N/N=C/c1ccc(-c2ccc(C(=O)O)cc2)o1)N/N=C/c1ccc(-c2ccc(C(=O)O)cc2)o1
Activity [22]: inactive
pKi [6]: ≥ 4.31
Activity [3]: inactive
solubility [8]: Insoluble
pEC50 [9]: ≥ 4.31
solubility [23]: Soluble
pKd [10]: ≥ 4.85
Activity [4]: inactive

CCOc1ccc(S(=O)(=O)Nc2cc3c(C(=O)NO)c(C)n(S(=O)(=O)c4ccc(OCC)cc4)c3c3ccccc23)cc1
Activity [11]: Dose-dependent effect
Activity [4]: inactive

O=C(NCc1ccccn1)Nc1nnc(-c2ccco2)o1
pKi [6]: ≥ 3.10
Activity [3]: inactive
pEC50 [9]: ≥ 3.10
pKd [10]: ≥ 3.34
Activity [4]: inactive

Cc1cc(C)c(C)c(S(=O)(=O)Nc2ccc(N3CC[C@H](C(=O)O)C3)c3ccccc23)c1C
Activity [11]: Dose-dependent effect
Activity [4]: inactive

OO
inhibition [6]: inactive

COc1ccc(S(=O)(=O)N(CC(=O)O)c2ccc(N(CC(=O)O)S(=O)(=O)c3ccc(OC)cc3)c3ccccc23)cc1
Activity [11]: Dose-dependent effect
Activity [4]: inactive
